Screening data: PubChem BioAssay, Johns Hopkins Ion Channel Center
Hits are enriched below; roughly 2.3% of the tested compounds scored in any of these assays.
TRPC4 PAM: positive allosteric modulators of TRPC4, primary screen, cell-based, mouse TRPC4beta, HEK293 mu-opioid, Fluo-4 calcium; Short transient receptor potential channel 4 (Mus musculus), Q9QUQ5; DAMGO EC20, Fluo-4 Ca2+ flux; stronger effect = higher value; B-score at 10 µM; hit rate 0.42% among 310,000;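 active = B-score of calcium response area above 5 SD of library B-scores, with initial fluorescence ratio within 5 SD of library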;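 note: B-score of integrated fluorescence ratio over time as area under calcium response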
Target sequence (Q9QUQ5 whole entry, looked up): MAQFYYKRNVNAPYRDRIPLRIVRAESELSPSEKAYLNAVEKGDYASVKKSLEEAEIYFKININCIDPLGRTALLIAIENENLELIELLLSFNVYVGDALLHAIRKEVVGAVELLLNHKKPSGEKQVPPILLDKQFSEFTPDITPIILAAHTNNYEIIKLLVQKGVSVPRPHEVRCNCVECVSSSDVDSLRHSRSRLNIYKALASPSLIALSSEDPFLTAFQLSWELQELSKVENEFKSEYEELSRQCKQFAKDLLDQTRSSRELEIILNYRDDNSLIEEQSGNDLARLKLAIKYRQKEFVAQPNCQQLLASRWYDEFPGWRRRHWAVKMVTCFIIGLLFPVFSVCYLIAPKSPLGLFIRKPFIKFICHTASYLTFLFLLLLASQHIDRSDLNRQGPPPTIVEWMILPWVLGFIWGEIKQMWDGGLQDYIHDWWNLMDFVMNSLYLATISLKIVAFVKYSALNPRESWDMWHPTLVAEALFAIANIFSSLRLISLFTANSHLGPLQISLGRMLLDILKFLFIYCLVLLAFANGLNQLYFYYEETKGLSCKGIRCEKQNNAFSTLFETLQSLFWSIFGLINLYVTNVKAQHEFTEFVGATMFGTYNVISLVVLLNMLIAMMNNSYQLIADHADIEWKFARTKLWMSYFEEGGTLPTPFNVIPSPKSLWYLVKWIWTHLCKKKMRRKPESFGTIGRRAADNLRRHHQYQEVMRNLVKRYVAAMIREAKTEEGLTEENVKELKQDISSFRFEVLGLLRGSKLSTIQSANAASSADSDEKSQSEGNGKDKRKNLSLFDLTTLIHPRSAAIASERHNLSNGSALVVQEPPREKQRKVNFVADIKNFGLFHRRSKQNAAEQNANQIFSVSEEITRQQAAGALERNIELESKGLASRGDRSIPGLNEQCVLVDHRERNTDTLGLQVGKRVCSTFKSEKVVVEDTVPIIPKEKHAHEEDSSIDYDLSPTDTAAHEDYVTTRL
TRPC4 agonist: activators of mouse TRPC4 channel, primary screen, Fluo4 calcium, HEK293 TRPC4beta/mu-opioid cells; Fluo4 calcium fluorescence; stronger effect = higher value; AID 2237, 2010; Short transient receptor potential channel 4 (Mus musculus), Q9QUQ5; hit rate 0.49% among 310,000; B-score at 10 µM;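 active = B-score above 5 SD of library B-scores, and initial fluorescence ratio not above library mean plus 5 SD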;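 note: positive B-score marks a calcium rise read as TRPC4 activation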
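System: HEK293 cells stably co-expressing mouse TRPC4beta and mu-opioid receptor; Schedule: Fluo4 dye loading 45 min at room temperature, 110 s recording; Detection: Fluo4 fluorescence, kinetic; Evaluation: B-scored integrated calcium fluorescence ratio; Controls: buffer (low) and maximal DAMGO (high).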
TRPC4 block: inhibitors of mouse TRPC4 channel, primary screen, Fluo4 calcium, HEK293 TRPC4beta/mu-opioid cells; AID 2247, 2010; B-score at 10 µM; DAMGO-evoked Fluo4 calcium flux; stronger effect = lower value; hit rate 0.39% among 300,000;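 active = B-score over 3 SD under the library average, no early fluorescence shift, positive overall ratio signal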
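Material: HEK293 cells with stable TRPC4beta plus mu-opioid receptor expression; probe or stimulus: DAMGO in two steps, submaximal then maximal; technique: Fluo4 calcium fluorescence by kinetic imaging, 5 s 1 Hz baseline; measure: integrated fluorescence ratio relative to baseline, converted to per-well B score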
TRPC6 act: mouse TRPC6 channel activators, primary screen, cell-based, HEK293, membrane potential dye; HEK293-TRPC6 membrane potential dye fluorescence; stronger effect = higher value; B-score at 10 µM; hit rate 0.13% among 310,000;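 active = B-score of the integrated fluorescence ratio above library mean plus 3 SD, and starting fluorescence ratio within library mean plus 5 SD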;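 note: higher score means more depolarization so channel activation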
TRPC6 inhibitor: mouse TRPC6 channel inhibitors, primary screen, cell-based, HEK293, membrane potential dye; Short transient receptor potential channel 6 (Mus musculus), Q61143; ACh-evoked depolarization; stronger effect = lower value; B-score at 10 µM; hit rate 1.1% among 310,000;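 active = B-score under library mean minus 3 SD, initial fluorescence not abnormally high, positive integrated signal ratio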;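 note: B-score derived from integrated fluorescence ratio over the kinetic read; more negative B-score means stronger inhibition of depolarization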
Active calls of the source: *; i = inactive; . = no result given.

SMILES	TRPC4 PAM	TRPC4 agonist	TRPC4 block	TRPC6 act	TRPC6 inhibitor
COc1ccc(CCNCc2c(OC)ccc3ccccc23)cc1OC	i	i	i	i	i
CC(C)Oc1ccccc1C1CC(=O)Nc2cc3c(cc21)OCCO3 (stereo not given)	82*	i	i	i	i
CN(C)N=Nc1nc2c(c(=O)n(C)c(=O)n2C)n1CC1CO1 (stereo not given)	i	i	i	i	i
COc1cc(NC(=O)N[C@@H](Cc2c[nH]c3ccccc23)C(=O)O)c(C(=O)O)cc1OC	i	i	i	i	i
CN1CCN(C/C(=C2/N=C(c3ccccc3)OC2=O)N(C)C)CC1	13*	i	i	i	i
Cc1ccc(S(=O)(=O)N(C)C)cc1NC(=O)CN1C(=O)NC(Cc2ccccc2)C1=O (stereo not given)	i	i	i	i	i
Cc1ccccc1C(=O)NNC(=S)NC(=O)c1ccccc1	i	205*	i	i	i
CCOC(=O)N1CCN(Cc2nc(-c3ccc(OC)cc3)no2)CC1	i	i	i	i	i
Cc1cc(C)n(CC(=O)Nc2ccc3c(c2)OCO3)c(=O)c1C#N	i	i	i	i	i
CCOc1ccc(C(C(=O)NCC2CCCO2)N(Cc2cccnc2)C(=O)c2snc(C(N)=O)c2N)cc1 (stereo not given)	i	i	-6*	i	i
O=C1C=CC(=O)N1c1ccc(Sc2ccc([N+](=O)[O-])cc2)cc1	i	i	i	i	i
COc1ccccc1CNCC(c1ccccc1)c1ccccc1	i	i	-6*	i	i
Cc1cccc(NC(=S)N(CCCN(C)C)Cc2cc3cc4c(cc3[nH]c2=O)OCO4)c1	i	i	i	i	i
COc1ccc(CN(C)C(=O)c2ccc(NC(=O)CC3SC(N4CCCC4)=NC3=O)cc2)c(OC)c1 (stereo not given)	41*	i	-6*	i	i
C=CCNCCCCOc1c(Cl)cc(C)cc1Br	i	57*	i	i	i
CN(C)C(CNC(=O)Nc1cccc(Cl)c1)c1cccnc1 (stereo not given)	i	65*	i	i	i
Cc1ccc(C(C(=O)NCc2ccc(F)cc2)N(Cc2ccco2)C(=O)c2snc(C(N)=O)c2N)o1 (stereo not given)	i	i	i	i	i
Cc1ccc(NS(=O)(=O)c2cc([N+](=O)[O-])ccc2NNC(=S)Nc2cccc(Cl)c2)c(C)c1	i	i	i	i	i
Cc1cc(S(=O)(=O)N2CCCOC2CNC(=O)C(=O)NCCCN2CCOCC2)ccc1F (stereo not given)	i	i	i	i	i
O=C(NCC(=O)N1CCN(c2ccccc2O)CC1)c1ccc(Br)o1	i	i	i	i	i
Cc1cc(C(=O)CCC(=O)N2CCN(c3ccccc3)CC2)c(C)s1	i	i	i	i	i
CCCCC1CCC(C(=O)NCC(c2ccco2)N2CCOCC2)CC1 (stereo not given)	i	i	i	i	i
O=C1Nc2cc(C(=O)NCCCN3CCOCC3)ccc2S/C1=C/c1ccccc1F	i	i	-6*	i	i
CCNC(=O)OCC(CC)NC(=O)OCC(C)C (stereo not given)	i	i	i	i	i
Cc1noc(/C=C/N(C)C)c1S(=O)(=O)N(C)Cc1ccc(F)cc1	i	i	i	i	i
SMILES	TRPC4 PAM	TRPC4 agonist	TRPC4 block	TRPC6 act	TRPC6 inhibitor
CCOC(=O)C1(Cc2ccccc2)CCN(Cc2cnn(CC)c2)CC1	i	124*	i	i	i
N=c1oc2ccc(Br)cc2cc1C(=O)NCc1ccc(F)cc1	12*	i	i	i	i
Cc1cccc(Cl)c1OCCCCn1ccnc1	i	77*	.	i	i
NCCCNC(=O)c1cc2ccccc2[nH]1	i	106*	i	i	i
CCOC(=O)N1CCN(S(=O)(=O)c2ccc(C(=O)NNc3nc4c(C)cc(C)cc4s3)cc2)CC1	10*	i	i	i	i
C=CCN(CC=C)C(=O)C1CCN(S(=O)(=O)c2ccc(N3CCCC3=O)cc2)CC1	i	i	i	i	i
Cc1ccc(-c2cc(C(=O)O)c3ccccc3n2)c(C)c1	i	i	i	i	i
Cc1cc(NCc2ccccc2)nc(N2CCOCC2)n1	i	i	-6*	i	i
CCCCCCCCCCn1c2c(c(=N)c3c1CCC3)CCC2	i	52*	i	i	-5*
CCCCOc1ccc(CN=C(N)N)cc1Cl	i	i	i	i	i
CC(NC(=O)c1cc(S(=O)(=O)N2CCOCC2)ccc1N1CCCC1)c1ccc(Cl)c(Cl)c1 (stereo not given)	i	i	i	i	i
Cc1noc(/C=C/c2cccs2)c1S(=O)(=O)N1CCC(C(=O)NCCCN2CCCC(C)C2)CC1 (stereo not given)	10*	i	i	i	i
O=C1c2ccccc2C2(c3ccccc3)N1CCN2C(=O)C(Cl)(Cl)Cl (stereo not given)	i	i	i	i	i
CCOC(=O)c1cc2c(=O)n3ccccc3nc2n(CCOC)c1=NC(=O)c1ccncc1	i	i	i	i	i
COc1ccc(C2Nc3ccccc3C(=O)N2Cc2ccco2)cc1COc1ccc(NC(C)=O)cc1 (stereo not given)	i	110*	i	i	i
O=C(NNC(=S)NC(=O)C12CC3CC(CC(C3)C1)C2)c1ccncc1	i	169*	i	i	i
Cc1ccc2c(c1)N(C(=O)CCC(=O)NCC(C)c1ccccc1)CC(C)O2 (stereo not given)	i	i	i	i	i
O=S(=O)(c1ccc(-c2ccon2)s1)N1CCN(c2ccccn2)CC1	i	i	i	i	i
Cc1cc(NC(=O)CSCC(=O)Nc2cccc(S(=O)(=O)N3CCCCCC3)c2)no1	i	i	i	i	i
Cc1ccc(NC(=O)CN(C)C2CCCCC2)cc1Cl	i	i	i	i	i
C/C(=N/NS(=O)(=O)c1ccc(C(C)(C)C)cc1)c1ccc2c(c1)OCO2	i	i	i	i	i
CCOc1ccccc1NS(=O)(=O)c1ccc2[nH]c(=O)[nH]c2c1	13*	i	i	i	i
Cn1c(=O)c2c(nc(SCc3cccnc3)n2Cc2ccc(F)cc2)n(C)c1=O	i	i	-5*	i	i
